Measured values pooled from the literature.
Each line is one published result; the experiments were not run side by side.
Organism: Staphylococcus aureus
Read-out: microbial growth

| SMILES | method | strain | time | notes | MIC |
| --- | --- | --- | --- | --- | --- |
| CN[C@H](CC(C)C)C(=O)N[C@H]1C(=O)N[C@@H](CC(N)=O)C(=O)N[C@H]2C(=O)N[C@H]3C(=O)N[C@H](C(=O)N[C@H](C(=O)O)c4cc(O)cc(O)c4-c4cc3ccc4O)[C@H](O)c3ccc(c(Cl)c3)Oc3cc2cc(c3O[C@@H]2O[C@H](CO)[C@@H](O)[C@H](O)[C@H]2O[C@H]2C[C@](C)(N)[C@H](O)[C@H](C)O2)Oc2ccc(cc2Cl)[C@H]1O | agar dilution | ATCC43300 |  |  | 2 µg/mL |
| CCCCCCC#Cc1cncc(-c2nnc(SCc3ccc([N+](=O)[O-])o3)n2CCCN)c1 | broth dilution | ATCC29213 |  |  | > 64 µg/mL |
| Cc1ccc2[nH]nc(-c3nnc(Nc4ccc(F)cc4)s3)c2c1 |  | ATCC29213 |  |  | 18.3 µg/mL |
| CC1(C)S[C@@H]2[C@H](NC(=O)[C@H](N)c3ccc(O)cc3)C(=O)N2[C@H]1C(=O)O | broth dilution | ATCCBAA44 BAA44 |  |  | 64 µg/mL |
| C[C@@H](O)[C@H]1C(=O)N2C(C(=O)O)=C(S[C@@H]3CN[C@H](C(=O)N(C)C)C3)[C@H](C)[C@H]12 |  | ATCC29213 MSSA |  | drug-resistant strain | 0.06 µg/mL |
| C[C@H]1COc2c(N3CCN(C)CC3)c(F)cc3c(=O)c(C(=O)O)cn1c23 | broth dilution | ATCCBAA44 | 18 h |  | 50 µM |
| CC[C@H]1OC(=O)[C@H](C)[C@@H](O[C@H]2C[C@@](C)(OC)[C@@H](O)[C@H](C)O2)[C@H](C)[C@@H](O[C@@H]2O[C@H](C)C[C@H](N(C)C)[C@H]2O)[C@](C)(O)C[C@@H](C)/C(=N\OCOCCOC)[C@H](C)[C@@H](O)[C@]1(C)O | agar dilution | ATCC25923 |  |  | 2 µg/mL |
| CC[C@H]1OC(=O)[C@H](C)[C@@H](O[C@H]2C[C@@](C)(OC)[C@@H](O)[C@H](C)O2)[C@H](C)[C@@H](O[C@@H]2O[C@H](C)C[C@H](N(C)C)[C@H]2O)[C@](C)(O)C[C@@H](C)CN(C)[C@H](C)[C@@H](O)[C@]1(C)O | broth dilution | USA300 |  |  | > 64 µg/mL |
| CCCCCCC#Cc1cncc(-c2nnc(SCc3ccc([N+](=O)[O-])cc3)n2CCCN)c1 | broth dilution | ATCC29213 |  |  | 8 µg/mL |
| CN1CCN(CCNCc2cc3cc(-c4ccccc4)ccc3nc2SCc2ccccc2)CC1 | broth dilution |  |  |  | 8 µg/mL |
| O=C(O)c1cn(C2CC2)c2cc(N3CCNCC3)c(F)cc2c1=O | broth dilution | ATCC33591 MRSA |  |  | 0.5 µg/mL |
| N[C@@H](Cc1c[nH]c2ccc(Cl)cc12)C(=O)O |  | NEWMAN | 18 h |  | 200 µM |
| CN[C@H](CC(C)C)C(=O)N[C@H]1C(=O)N[C@@H](CC(N)=O)C(=O)N[C@H]2C(=O)N[C@H]3C(=O)N[C@H](C(=O)N[C@H](C(=O)O)c4cc(O)cc(O)c4-c4cc3ccc4O)[C@H](O)c3ccc(c(Cl)c3)Oc3cc2cc(c3O[C@@H]2O[C@H](CO)[C@@H](O)[C@H](O)[C@H]2O[C@H]2C[C@](C)(N)[C@H](O)[C@H](C)O2)Oc2ccc(cc2Cl)[C@H]1O | broth dilution | ATCC29213 |  |  | 1 µg/mL |
| CCCCCCC#Cc1cncc(-c2nnc(SCc3cc(C(F)(F)F)cc(C(F)(F)F)c3)n2CCCN)c1 | broth dilution | MRSA |  |  | 4 µg/mL |
| CN(C)[C@@H]1C(O)=C(C(N)=O)C(=O)[C@@]2(O)C(O)=C3C(=O)c4c(O)cccc4[C@@](C)(O)[C@H]3C[C@@H]12 | broth dilution | ATCC25923 | 16 h |  | 3.1 µM |
| O=C1/C(=C/c2ccc3ccccc3c2O)NC(=S)N1c1ccccc1 | broth dilution | ATCC6538 |  |  | 22 µg/mL |
| CCCCCCC#Cc1cncc(-c2nnc(SCc3ccc(Cl)cc3)n2CCCN)c1 | broth dilution | MRSA |  |  | 4 to 8 µg/mL |
| c1ccc(CSc2nc3ccc(-c4ccccc4)cc3cc2CNCc2ccc(CN3CCCC3)cc2)cc1 | broth dilution |  |  |  | > 128 µg/mL |
| COc1ccc(-n2nc(C(=O)c3ccc(Nc4cnccn4)cc3)sc2=N)cc1 | broth dilution | ATCC25923 |  |  | 6.25 µg/mL |

| SMILES | method | strain | time | notes | MIC |
| --- | --- | --- | --- | --- | --- |
| [H]/N=C(\N/C(=N/[H])NCCCCCCNC(=N)NC(=N)Nc1ccc(Cl)cc1)Nc1ccc(Cl)cc1 |  | MSSA |  |  | 0.5 µM |
| COc1ccc(N2N=C(C(C)=O)SC2=C(C#N)C(=O)c2ccc(Nc3cnccn3)cc2)cc1 | broth dilution | ATCC25923 |  |  | 6.25 µg/mL |
| CC(=O)NC[C@H]1CN(c2ccc(N3CCOCC3)c(F)c2)C(=O)O1 | broth dilution | ATCCBAA44 BAA44 |  |  | 0.5 µg/mL |
| Cc1ccc2[nH]nc(-c3nnc(Nc4ccc(C(F)(F)F)cc4)s3)c2c1 |  | ATCC29213 |  |  | 14.4 µg/mL |
| CN1CCN(CCNCc2cc3ccccc3nc2SCc2ccccc2)CC1 | broth dilution |  |  |  | 64 µg/mL |
| CCC[C@@H]1C[C@@H](C(=O)N[C@@H]([C@H]2O[C@H](SC)[C@H](O)[C@@H](O)[C@H]2O)[C@@H](C)O)N(C)C1 | broth dilution | USA300 |  |  | 2 µg/mL |
| CC(=O)NC[C@H]1CN(c2ccc(N3CCOCC3)c(F)c2)C(=O)O1 | agar dilution | ATCC43300 |  |  | 2 µg/mL |
| CCCCCCC#Cc1cncc(-c2nnc(SCc3cc([N+](=O)[O-])cc([N+](=O)[O-])c3)n2CCOC2OC(CN)C(O)C2O)c1 (centres unmarked) | broth dilution | ATCC29213 |  |  | > 64 µg/mL |
| C=C[C@]1(C)C[C@@H](OC(=O)CS[C@@H]2C[C@H]3CC[C@@H](C2)N3C)[C@]2(C)[C@H](C)CC[C@]3(CCC(=O)[C@H]32)[C@@H](C)[C@@H]1O | agar dilution | ATCC29213 |  |  | 0.0625 µg/mL |
| CC(=O)OCC1=C(C(=O)O)N2C(=O)[C@@H](NC(=O)Cc3cccs3)[C@H]2SC1 | broth dilution | ATCC25923 |  |  | 6.25 µg/mL |
| CCCCCCCCCCCC[N+](C)(C)Cc1ccccc1 |  | ATCC33591 MRSA |  | drug-resistant strain | 32 µM |
| CN1CCN(CCNCc2cc3cc(Br)ccc3nc2SCc2ccccc2)CC1 | broth dilution |  |  |  | 16 µg/mL |
| COc1c(N2C[C@@H]3CCCN[C@@H]3C2)c(F)cc2c(=O)c(C(=O)O)cn(C3CC3)c12 | agar dilution | ATCC25923 |  |  | 0.0625 µg/mL |
| Cc1ccc2[nH]nc(-c3nnc(Nc4ccc(Cl)c(Cl)c4)s3)c2c1 |  | ATCC29213 |  |  | 97.5 µg/mL |
| CCCCCCCCN=c1ccn(CCCCCCCCCCn2ccc(=NCCCCCCCC)cc2)cc1 |  | MRSA USA300 |  | drug-resistant strain | 0.5 µM |
| Cc1ccc2[nH]nc(-c3nnc(Nc4ccc(Cl)c(Br)c4)s3)c2c1 |  | ATCC29213 |  |  | 204 µg/mL |
| c1ccc(CSc2nc3ccc(-c4ccccc4)cc3cc2CNCCC2CCN(C3CCCC3)CC2)cc1 | broth dilution |  |  |  | 8 µg/mL |
| CC[C@H]1OC(=O)[C@H](C)[C@@H](O[C@H]2C[C@@](C)(OC)[C@@H](O)[C@H](C)O2)[C@H](C)[C@@H](O[C@@H]2O[C@H](C)C[C@H](N(C)C)[C@H]2O)[C@](C)(O)C[C@@H](C)CN(C)[C@H](C)[C@@H](O)[C@]1(C)O |  | ATCC29213 |  |  | < 98 µg/mL |
| CC1(C)S[C@@H]2[C@H](NC(=O)[C@H](N)c3ccccc3)C(=O)N2[C@H]1C(=O)O | agar dilution | ATCC25923 |  |  | 0.5 µg/mL |
